# Sampled rows, rich in hits. Any-hit rate of the full collection: about 0.77%.
# bIAP inh – bovine intestinal alkaline phosphatase inhibitors, primary screen, selectivity assay for TNAP inhibitor project, biochemical, bovine IAP, CDP-star luminescence. alkaline phosphatase, intestinal [Bos taurus]. purified bovine IAP, 30 min. inhibition, % at 20 µM. 190,000 tested, under 10 active;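 active means over 50% inhibition of intestinal alkaline phosphatase at 20 µM in the single-dose screen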
#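 Assay system – bovine IAP enzyme · Quantity – bovine IAP at 1/65,000,000 final dilution · Detection – CDP-star luminescence signal · Times – 30 min reaction at room temperature · Also added – CDP-star substrate at 30 µM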
# mIAP activ – activators of mouse IAP, primary screen, biochemical, luminescence, uHTS | muIAP, CDP-Star luminescence, 30 min; active compounds read high; 1 = vehicle-only enzyme signal, 0 = enzyme-free wells | activation factor at 10 µM | actives 0.24% (n = 330,000) | AID 2805, 2010;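 active means activation factor of at least 2 at 20 µM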
#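 System: Mouse IAP enzyme | Also added: CDP-Star substrate | Dosing: Compounds dispensed in DMSO | Schedule: 30 min enzyme-substrate-compound incubation at room temperature | Technique: Chemiluminescence readout | Control set: DMSO-only wells and no-enzyme negative control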
# hIAP activ – human IAP activators, primary screen, biochemical, luminescence, uHTS; purified human IAP, CDP-Star luminescence, 30 min; active compounds read high; 1 = vehicle-only enzyme, 0 = enzyme-free background; activation factor at 10 µM; actives 0.16% (n = 330,000); AID 2524, 2010;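 active means activation factor of the enzyme at least 2-fold when tested at 20 µM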
# Target sequence (P09923 whole entry, looked up): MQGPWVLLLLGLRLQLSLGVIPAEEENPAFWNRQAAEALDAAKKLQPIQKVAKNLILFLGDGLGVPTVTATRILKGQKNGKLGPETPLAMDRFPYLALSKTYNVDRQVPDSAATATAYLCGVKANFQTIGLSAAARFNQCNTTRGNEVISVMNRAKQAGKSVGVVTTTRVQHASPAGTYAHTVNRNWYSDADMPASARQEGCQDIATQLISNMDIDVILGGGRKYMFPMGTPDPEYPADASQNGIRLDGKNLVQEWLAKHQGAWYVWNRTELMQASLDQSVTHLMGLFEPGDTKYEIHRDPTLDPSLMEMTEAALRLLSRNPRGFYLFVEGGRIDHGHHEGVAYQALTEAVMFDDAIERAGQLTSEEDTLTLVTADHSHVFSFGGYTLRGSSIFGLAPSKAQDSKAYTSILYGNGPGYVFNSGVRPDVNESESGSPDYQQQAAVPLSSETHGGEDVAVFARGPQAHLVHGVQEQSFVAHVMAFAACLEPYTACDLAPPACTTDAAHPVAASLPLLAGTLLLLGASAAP
# hIAP inh – human IAP inhibitors, primary screen, biochemical, luminescence, uHTS; Intestinal-type alkaline phosphatase (Homo sapiens), P09923; purified IAP, CDP-Star luminescence, 30 min; inhibition, % at 10 µM; actives 0.12% (n = 330,000);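 active means inhibition reaching a set limit with compound at 10 µM in the primary screen, cut at about 35% in these data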
# mIAP inh – inhibitors of mouse IAP, primary screen, biochemical, luminescence, uHTS; inhibition, % at 10 µM; actives 0.2% (n = 330,000); purified mouse IAP, CDP-Star luminescence, 30 min; intestinal alkaline phosphatase [Mus musculus];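 active means inhibition of at least 40% at 10 µM in the primary screen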
# bIAP activator – bovine intestinal alkaline phosphatase activators, primary screen, biochemical, bovine IAP, CDP-star luminescence; alkaline phosphatase, intestinal [Bos taurus]; AID 1016, 2008; actives 0.17% (n = 200,000); purified bovine IAP, 30 min; active compounds read high; fold of DMSO-control signal, blank-subtracted; activation factor at 20 µM;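 active means activation factor of 2 or more at 20 µM, a signal rise over negative controls twice the positive control's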
# Hits are given with their value; . = inactive; / = no result shown.
SMILES,bIAP inh,mIAP activ,hIAP activ,hIAP inh,mIAP inh,bIAP activator
CCCCNC(=S)Nc1ccc(Cl)cc1,.,.,.,.,.,.
Cc1noc(C)c1CSc1nnc(-c2cccnc2)n1C1CCCCC1C (stereo not given),.,.,.,.,.,.
C[C@H](NC(=O)c1nc[nH]c1C(=O)NCc1ccccc1)C(=O)OCc1ccccc1,/,.,.,.,.,/
OC(c1ccccc1)c1nc2ccccc2[nH]1 (stereo not given),/,.,.,.,.,/
COc1cccc(NC(=O)C2CC2(c2cccc(OC)c2)c2cccc(OC)c2)c1 (stereo not given),.,2.2,.,.,.,.
CC(OC(=O)c1nn(C(C)C)c(=O)c2ccccc12)C(=O)Nc1ncc(Cl)cc1Cl (stereo not given),.,.,.,.,.,.
S=C(NCc1ccccc1)NCc1ccc(CNC(=S)NCc2ccccc2)cc1,.,3.2,.,.,.,.
CC1=NN(c2ccc(C)cc2)C(=O)/C1=C/c1ccc(-c2cc([N+](=O)[O-])ccc2O)o1,/,.,.,.,.,/
O=C(N/N=C/c1ccc(F)cc1)c1cc(-c2ccccn2)nc2ccccc12,/,.,.,.,.,/
O=C(Cn1cc([N+](=O)[O-])cn1)N1CCc2ccccc2C1,.,.,.,.,.,.
COc1cc(NC(=O)CSCc2cnn(-c3ccccc3)c2-n2cccc2)cc(OC)c1,.,.,.,.,.,4.1
Cc1ccc(NC(=S)NCc2ccc3[nH]c4c(c3c2)CCCC4)cc1,.,2.4,.,.,.,.
O=C1CC(c2ccccc2)n2nc(NC(=O)c3ccccc3)nc2N1 (stereo not given),.,.,.,.,.,.
FC(F)Oc1ccc(NC(=S)NC2CCCCCCC2)cc1,/,2.6,.,.,.,/
COc1ccc(S(=O)(=O)N2CCOCC2)cc1NC(=O)C1COc2ccccc2O1 (stereo not given),/,.,.,.,.,/
COC(=O)c1sccc1NC(=O)Nc1cccc([N+](=O)[O-])c1,/,.,.,.,66.3,/
COc1ccc(NC(=S)NCc2ccc3c(c2)OCO3)cc1,.,.,.,.,.,.
Cc1csc2c(N3CCN(C(=O)NC(C)(C)C)CC3)ncnc12,/,.,.,.,.,/
CC(=O)NC(=S)NNC(=O)CCc1ccccc1,.,.,.,.,.,2.2
Nc1nnnn1/N=C/c1ccco1,.,.,.,.,.,.
CC(C)(C)NC(=O)C(c1ccc(F)cc1)N(CCc1ccccc1)C(=O)c1ccn[nH]1 (stereo not given),.,.,.,.,.,2
O=C(NCc1ccc(Cl)cc1Cl)C1CCN(S(=O)(=O)c2ccc3c(c2)OCCCO3)CC1,.,2.62,.,.,.,.
O=C(Oc1cc(=O)oc2ccccc12)c1cccnc1Cl,.,.,.,.,.,2.4
Cc1ccc(Sc2nc(C)cc(C)c2S(C)(=O)=O)cc1,.,.,.,.,.,.
Cc1cc(C)cc(C(=O)Nc2ccc(N3CCCC3)cc2)c1,.,.,.,.,.,.
SMILES,bIAP inh,mIAP activ,hIAP activ,hIAP inh,mIAP inh,bIAP activator
Cn1cccc1/C=C1\SC(=S)N(NC(=O)c2ccccc2O)C1=O,/,.,.,.,.,/
O=C(Nc1ncccn1)C1CCCCC1,.,.,.,.,.,.
Cc1c(C(=O)Nc2ccccc2[N+](=O)[O-])csc1-c1ccccc1,.,.,.,.,.,3.7
O=C(COc1ccc([N+](=O)[O-])cc1)NNC(=O)Nc1ccccc1F,/,.,.,.,44,/
Cc1cc(C)nc(CCNC(=O)c2cc(COc3ccc(F)cc3Cl)on2)n1,.,.,.,.,.,.
Cc1cc(C)cc(NC(=O)Nc2ccc(N3CCCCC3)cc2)c1,/,2,.,.,.,/
C/C(CC(=O)NC(C)C)=N\NC(=O)COc1cc(C)c(Br)cc1Br,.,.,.,.,.,2.6
COc1cccc(NC(=O)Nc2ccc(Cc3ccncc3)cc2)c1,.,4.6,.,.,.,.
COc1ccc(/C=C2\Oc3cc(OCC(=O)N4CC(O)C[C@H]4C(=O)O)ccc3C2=O)c(OC)c1OC (stereo not given in full),/,.,.,.,.,/
COc1ccc(N(C(=O)Cn2cnc3ccccc32)C(C(=O)NC2CCCCC2)c2ccccc2)cc1 (stereo not given),.,.,.,.,.,.
CCCC1=NN2C(=N)/C(=C\c3cc(C)n(Cc4ccccc4)c3C)C(=O)N=C2S1,/,.,.,.,.,/
Cc1ccccc1NC(=O)CN1CCC(NC(=O)Nc2ccccc2)CC1,.,.,.,.,.,2.3
S=C(Nc1ccc(Oc2ccccc2)cc1)NC1CCCCC1,.,3.5,.,.,.,.
CCc1ccc(-c2nc(CN3CCC(C(=O)NCc4ccccc4OC)CC3)c(C)o2)cc1,.,.,.,.,.,2.6
COc1cc(NC(=S)NCCC(c2ccccc2)c2ccccc2)c(OC)cc1Cl,.,3.48,.,.,.,.
CC1(C)OC(c2ccccc2)=C/C(=C/C=C2C(=O)c3ccccc3C2=O)O1,.,.,.,49,.,.
COc1cc(/C=C2/C(=O)NN(c3ccc(Cl)cc3)C2=O)cc(Br)c1O,/,.,.,.,.,/
S=C(NCc1ccc2c(c1)OCO2)Nc1ccc(-c2nc3ccccc3[nH]2)cc1,.,2.31,.,.,.,.
COc1ccc(C(CCc2ccc(C)o2)NC(=O)Nc2ccc(OC)cc2OC)cc1 (stereo not given),.,2,.,.,.,.
CCCCOc1ccc(OC(=O)Nc2cc(Cl)ccc2OC)cc1,/,.,.,.,.,/
O=C(Nc1ccccc1)Nc1nc(-c2ccc(F)c(F)c2)cs1,/,2.5,.,.,.,/
COc1ccc(OC)c(NC(=S)NCCC(c2ccccc2)c2ccccc2)c1,/,2.59,.,.,.,/
CCOC(=O)/C(C#N)=C/C=C1\C=Cc2ccccc2N1CC,.,.,.,.,44,.
CCCN1C2CCCC1CC(NC(=S)Nc1cccc(C)c1)C2 (stereo not given),.,.,.,.,.,.
COCCn1nnnc1C(c1cc2cc(C)ccc2[nH]c1=O)N1CCc2ccccc21 (stereo not given),.,.,.,.,.,.
CSc1cccc(NC(=O)Nc2nc3c(C)cccc3s2)c1,/,2.15,.,.,.,/
CC(=Nc1ccc(O)cc1)c1sc2ccccc2c1O,.,.,.,.,.,.
CCc1ccc(CCC(=O)Nc2ncc(Cc3ccccc3Cl)s2)o1,.,.,.,.,.,.

# From PubChem BioAssay
